Laboratory results published in ChEMBL document CHEMBL1269001, “Design, synthesis and biological evaluation of quinoline amide derivatives as novel VEGFR-2 inhibitors” (Bioorg Med Chem Lett, 2010).

Experiments:
[1] = target: Vascular endothelial growth factor receptor 2 (Homo sapiens, UniProt P35968); test: Inhibition of VEGFR2
HUVEC [2] = test: Inhibition of VEGF-induced proliferation in HUVEC cells assessed as BrdU incorporation by ELISA; format: functional, cell-based; details: Homo sapiens
How it was run: (§1)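 HUVEC were seeded in 5% FBS medium on type 1 collagen-coated plates and incubated overnight at 37 °C, 5% CO₂. The medium was replaced with inhibitor at various concentrations in serum-free medium. Cells were incubated a further 72 h, with BrdU added during the last 18–24 h. Incorporation was read by ELISA.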

HUVEC [3] = test: Inhibition of […]-induced proliferation in HUVEC cells assessed as BrdU incorporation by ELISA; format: functional, cell-based; details: Homo sapiens; how it was run: as §1

Vascular endothelial growth factor receptor 2, sequence (P35968 whole entry): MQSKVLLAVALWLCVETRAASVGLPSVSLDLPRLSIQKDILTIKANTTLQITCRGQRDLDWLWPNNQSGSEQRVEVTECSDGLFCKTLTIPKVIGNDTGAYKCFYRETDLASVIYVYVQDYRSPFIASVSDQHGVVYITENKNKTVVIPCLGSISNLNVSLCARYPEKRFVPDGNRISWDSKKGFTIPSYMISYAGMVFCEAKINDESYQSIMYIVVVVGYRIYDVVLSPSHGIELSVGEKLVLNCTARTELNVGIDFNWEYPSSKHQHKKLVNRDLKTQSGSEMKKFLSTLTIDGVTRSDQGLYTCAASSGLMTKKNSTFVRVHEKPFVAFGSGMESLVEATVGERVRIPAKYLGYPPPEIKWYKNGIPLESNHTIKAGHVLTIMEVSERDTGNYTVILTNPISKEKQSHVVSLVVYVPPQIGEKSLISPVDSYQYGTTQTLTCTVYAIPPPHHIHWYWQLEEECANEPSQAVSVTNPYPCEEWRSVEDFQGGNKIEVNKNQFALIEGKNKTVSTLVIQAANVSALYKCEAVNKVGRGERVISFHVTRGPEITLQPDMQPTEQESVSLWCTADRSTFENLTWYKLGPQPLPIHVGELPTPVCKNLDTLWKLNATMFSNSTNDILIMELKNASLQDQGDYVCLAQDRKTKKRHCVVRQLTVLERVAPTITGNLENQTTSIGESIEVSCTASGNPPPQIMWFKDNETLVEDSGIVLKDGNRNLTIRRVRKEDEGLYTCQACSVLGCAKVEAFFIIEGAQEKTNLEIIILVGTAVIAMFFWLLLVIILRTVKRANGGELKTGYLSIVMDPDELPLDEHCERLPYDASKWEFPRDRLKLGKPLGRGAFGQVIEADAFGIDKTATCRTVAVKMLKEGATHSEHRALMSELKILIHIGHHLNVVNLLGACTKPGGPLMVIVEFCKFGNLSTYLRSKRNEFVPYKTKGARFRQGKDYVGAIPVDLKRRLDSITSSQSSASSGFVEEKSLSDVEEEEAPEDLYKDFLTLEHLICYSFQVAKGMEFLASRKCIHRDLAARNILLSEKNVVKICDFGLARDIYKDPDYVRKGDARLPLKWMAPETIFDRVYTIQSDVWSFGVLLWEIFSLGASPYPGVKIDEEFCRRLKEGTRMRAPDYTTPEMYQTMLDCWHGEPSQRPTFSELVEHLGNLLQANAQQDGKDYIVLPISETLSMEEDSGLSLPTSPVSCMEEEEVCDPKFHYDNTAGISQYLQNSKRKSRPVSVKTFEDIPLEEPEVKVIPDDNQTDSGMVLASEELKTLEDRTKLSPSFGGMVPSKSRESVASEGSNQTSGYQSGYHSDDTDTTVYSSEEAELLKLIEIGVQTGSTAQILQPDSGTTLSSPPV

SMILES | IC50 [1] | IC50 (HUVEC [2]) | IC50 (HUVEC [3])
O=C(Nc1cccc2cccnc12)c1ccccc1 | 135 nM | 72.4 nM | 1160 nM
O=C(Nc1cccc2cccnc12)c1ccc(Cl)cc1 | 125 nM | 15.2 nM | 220 nM
O=C(Nc1cccc2cccnc12)c1ccccc1Cl | 23.6 nM | 123 nM | 1150 nM
O=C(Nc1cccc2cccnc12)c1ccc(Cl)nc1 | 84.9 nM | 141 nM | 560 nM
O=C(Nc1cccc2cccnc12)c1cncc(Br)c1 | 209 nM | 211 nM | 346 nM
O=C(Nc1cnc2ccccc2c1)c1ccccc1 | 107 nM | 78.9 nM | 68 nM
O=C(Nc1cnc2ccccc2c1)c1cncc(Br)c1 | 88.5 nM | 59.5 nM | 1140 nM
O=C(Nc1cccc2cccnc12)c1ccc([N+](=O)[O-])cc1 | 113 nM | 46.7 nM | 450 nM
O=C(Nc1cccc2cccnc12)c1cccc([N+](=O)[O-])c1 | 16.5 nM | 15.8 nM | 210 nM
O=C(Nc1cccc2cccnc12)c1cc(Cl)ccc1O | 3.8 nM | 5.5 nM | 110 nM
Cc1ccc(C(=O)Nc2cccc3cccnc23)c(O)c1 | 9.6 nM | 19.8 nM | 45 nM
Cc1cccc(C(=O)Nc2cccc3cccnc23)c1O | 26.5 nM | 26.3 nM | 1140 nM
O=C(Nc1cccc2cccnc12)c1cc(Br)cnc1O | 5.5 nM | 12.9 nM | 560 nM
Cc1cnc(O)c(C(=O)Nc2cccc3cccnc23)c1 | 13.5 nM | 13.6 nM | 1150 nM
Cc1cccc(C(=O)Nc2cnc3ccccc3c2)c1Br | 28.4 nM | 11.6 nM | 660 nM
Cc1cc(Cl)cc(C(=O)Nc2cnc3ccccc3c2)c1 | 326 nM | 76.3 nM | 560 nM
O=C(Nc1cnc2ccccc2c1)c1cc(Br)cc(Br)c1O | 32.4 nM | 18.9 nM | 240 nM
O=C(Nc1cnc2ccccc2c1)c1cccc(Cl)c1O | 72.8 nM | 28.4 nM | 340 nM
Cc1cc(Br)cc(C(=O)Nc2cnc3ccccc3c2)c1O | 12.4 nM | 18.9 nM | 470 nM
O=C(Nc1cnc2ccccc2c1)c1cc(Cl)cnc1Br | 23.4 nM | 58.9 nM | 1240 nM
Cc1cnc(Cl)c(C(=O)Nc2cnc3ccccc3c2)c1 | 102 nM | 77.6 nM | 885 nM
Cc1cc(Br)cc(C(=O)Nc2cnc3ccccc3c2)c1 | 113 nM | 89.6 nM | 720 nM
O=C(Nc1cnc2ccccc2c1)c1cc(Cl)c(O)nc1O | 32.7 nM | 14.5 nM | 460 nM
Cc1cccc(C(=O)Nc2cnc3ccccc3c2)c1O | 25.5 nM | 35.7 nM | 780 nM
